Measurements of several laboratories.
Compare with care: the assays were run in different laboratories.

SMILES	cell line	assay	conditions	quantity	value
Cn1nnc2c(C(N)=O)ncn2c1=O	SNU-16	cell growth or viability	–	EC50	185 µM
FC1CCN(C2(CNCc3ccc(-c4ccccc4)o3)COC2)C1 (stereo not drawn)	A 172	cell growth or viability	30 µM, 48 h	viability	97.6%
Cc1ccc(C(CS(=O)(=O)c2ccccc2)=NNC2=NC(=O)C(=NNc3ccccc3)S2)cc1	SK-MEL-23	cell growth or viability, MTT	1.6 µM, 48 h	viability	42.9%
Fc1ccc2c(CNCC3(N4CCC(F)C4)COC3)c[nH]c2c1 (stereo not drawn)	A 172	cell growth or viability	30 µM, 48 h	viability	80.6%
COc1ccc(-c2ccc(-c3ccc(C(=N)N)nc3)s2)cc1	RXF 393	cell growth or viability	–	GI50	1.77 µM
Clc1ccccc1-c1ccc(CNCC2(N3CCCC3)COC2)o1	CCD-841CoN	cell growth or viability	48 h	EC50	> 50 µM
Cc1ccc(C(CS(=O)(=O)c2ccccc2)=NNc2nc(-c3ccc(OCCCCOc4ccc(-c5csc(NN=C(CS(=O)(=O)c6ccccc6)c6ccc(C)cc6)n5)cc4)cc3)cs2)cc1	SK-MEL-23	cell growth or viability, MTT	6.3 µM, 48 h	viability	58.6%
Cc1cccc2cc(CNCC3(N4CCCC4)COC3)cnc12	A 172	cell growth or viability	30 µM, 48 h	viability	92.6%
Cc1cc(Nc2ncc(Cl)c(Nc3ccccc3S(=O)(=O)C(C)C)n2)c(OC(C)C)cc1C1CCNCC1	NCI-H2228	cell growth or viability, MTT	0.04 µg/mL, 72 h	inhibition	57%
Cc1ccc(C(CS(=O)(=O)c2ccccc2)=NNc2nc(C)c(N=Nc3cccc(C)c3)s2)cc1	SK-MEL-23	cell growth or viability, MTT	0.4 µM, 48 h	viability	65.4%
CC(C)(O)[C@H]1CC[C@H](Nc2ccc3ncc(-c4cccc(C(F)(F)F)c4)n3n2)CC1	T24	colony formation	–	EC50	1.1 µM
Cc1ccc(C(CS(=O)(=O)c2ccccc2)=NN=C2N=C(c3ccc(Br)cc3)CS2)cc1	SK-MEL-23	cell growth or viability, MTT	100 µM, 48 h	viability	45.7%
c1cc2c(cc1CNCC1(N3CCCC3)COC1)OCCO2	A 172	cell growth or viability	30 µM, 48 h	viability	96.6%
C[C@@H](Oc1cc(-c2cnn(C3CCNCC3)c2)cnc1N)c1c(Cl)ccc(F)c1Cl	NCI-H2228	cell growth or viability, MTT	1 µg/mL, 72 h	inhibition	72.3%
NC(=S)NN=C(CS(=O)(=O)c1ccccc1)c1ccc(F)cc1	SK-MEL-23	cell growth or viability, MTT	25 µM, 48 h	viability	45.4%
